Source: PubChem
Shown are actives, neighbours in structure and some others; about 2.9% of the full set was active somewhere.
ADAM10 inh = inhibits human ADAM10 | O14672 | recombinant ADAM10, EDANS/DABCYL FRET peptide cleavage, 3 h | inhibition, % at 7 µM | 0.62% of 370,000 active;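 active means inhibition above a per-campaign cutoff equal to the mean of compounds falling between control-based bounds plus 3 SD, cut at about 20% in these data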;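 further: 0% = DMSO wells while the 100% control is not disclosed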
CaV13 ICDI inh = Disruptors of the CACNA1D IQ motif to Ca2+-dependent inactivation inhibitor domain association, primary screening, Förster resonance energy transfer in intact living …. 0.098% of 340,000 active. HEK cells, CFP/YFP FRET ICDI-IQ, plate reader, 10 min; percent FRET-ratio fall versus neutral wells. inhibition, % at 12.3 µM. AID 743397;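 active means mean replicate inhibition of at least 30% and at least 1% of replicates passing that level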;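 further: 0% = median of the neutral control wells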
FAS TE block = inhibitors of human fatty acid synthase thioesterase domain; P49327; recombinant FAS-TE, OMFH fluorogenic substrate, fluorescence endpoint; inhibition, % at 15 µM; 0.67% of 360,000 active;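 active means compounds whose normalised, plate-corrected inhibition of enzyme fluorescence in the single-dose primary screen is 50% or more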;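 further: 0% = DMSO with enzyme and 100% = substrate without enzyme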
Arrestin-AP2 inh = blocks beta-arrestin peptide binding to AP2 adaptin. FITC-arrestin peptide / GST-AP2 beads, flow cytometry; AP2 beta2 appendage carries R879A mutation. inhibition, % at 10 µM. 0.31% of 340,000 active. AID 504490;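 active means inhibition above a set limit, near 3 SD of compounds lacking own fluorescence, cut at about 54% in these data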;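 further: plate controls were DMSO wells for no effect and 5 µM unlabelled arrestin peptide for full effect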
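System: GST-AP2 R879A bound to glutathione beads, E. coli-expressed. Also added: 50 nM FITC-arrestin peptide. Schedule: compound with beads 12 min RT, then probe 1 h RT. Signal: bead flow cytometry, FITC channel. Read-out basis: percent response.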
ADAM17 inh = inhibits human ADAM17; P78536; recombinant ADAM17, EDANS/DABCYL FRET peptide cleavage; inhibition, % at 6.95 µM; 0.83% of 370,000 active;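 active means inhibition above the mean of compounds lying between control limits plus 3 SD, set per campaign, cut at about 8.5% in these data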;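 further: 0% = DMSO-only wells as the low control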
CendR NRP1 mod = alters CendR peptide binding to human NRP-1; O14786; FAM-RPARPAR peptide binding to NRP-1, fluorescence polarization; inhibition, % at 25 µM; 0.85% of 360,000 active;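 active means inhibition or corrected inhibition above about 18%, plus a signal ratio from 0.5 to 1.5, limit read from the data, passing the limit was not always enough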
Arr AP2 CP1 = inhibitors of human beta-arrestin and AP2 interaction; GST-AP2 beads, FITC arrestin peptide binding, flow cytometry; GST-fused beta2-adaptin appendage, R879A mutant; AID 504908; inhibition, % at 10 µM; shares compounds with Arrestin-AP2 inh; 2% of 1,300 active;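 active means inhibition above a set limit, roughly 3 SD of non-fluorescent compound noise, cut at about 38% in these data; inactive means inhibition at or below that limit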;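 further: loss of bead fluorescence from 50 nM FITC arrestin peptide bound to appendage; 0% = negative control wells and 100% = excess unlabelled arrestin peptide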
Target sequence (P63010 whole entry, looked up, the tested form may be a part, one chain of several): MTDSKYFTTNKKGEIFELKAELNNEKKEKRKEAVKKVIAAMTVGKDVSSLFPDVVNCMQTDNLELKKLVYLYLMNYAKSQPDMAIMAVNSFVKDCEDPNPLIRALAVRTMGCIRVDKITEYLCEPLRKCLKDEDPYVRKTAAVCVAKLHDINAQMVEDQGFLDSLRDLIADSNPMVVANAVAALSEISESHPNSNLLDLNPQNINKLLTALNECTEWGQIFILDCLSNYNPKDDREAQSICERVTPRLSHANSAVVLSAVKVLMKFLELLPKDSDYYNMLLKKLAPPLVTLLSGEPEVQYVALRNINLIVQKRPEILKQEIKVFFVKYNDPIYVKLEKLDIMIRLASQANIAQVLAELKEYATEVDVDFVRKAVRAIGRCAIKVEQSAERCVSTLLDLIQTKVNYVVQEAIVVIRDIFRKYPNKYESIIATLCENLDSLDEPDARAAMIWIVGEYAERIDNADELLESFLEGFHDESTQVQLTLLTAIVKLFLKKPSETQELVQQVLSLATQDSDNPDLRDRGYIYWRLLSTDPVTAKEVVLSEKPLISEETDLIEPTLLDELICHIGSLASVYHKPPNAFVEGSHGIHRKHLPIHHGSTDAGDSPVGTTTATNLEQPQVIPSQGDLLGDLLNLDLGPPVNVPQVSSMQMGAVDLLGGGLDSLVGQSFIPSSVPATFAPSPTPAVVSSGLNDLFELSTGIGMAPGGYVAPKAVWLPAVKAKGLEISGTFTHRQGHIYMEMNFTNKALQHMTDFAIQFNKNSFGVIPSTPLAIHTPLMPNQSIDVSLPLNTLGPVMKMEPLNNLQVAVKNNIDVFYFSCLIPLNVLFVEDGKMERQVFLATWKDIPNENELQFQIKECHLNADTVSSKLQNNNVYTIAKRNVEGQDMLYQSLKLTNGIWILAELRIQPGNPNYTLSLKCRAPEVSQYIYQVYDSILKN
GST GSH counter = disrupts GST binding to glutathione beads, arrestin-AP2 artifact; shares compounds with Arrestin-AP2 inh; GST-fluorescein binding to GSH beads, fluorescence, counter-screen; inhibition, % at 10 µM; 2% of 1,300 active;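 active means inhibition above 50%, about 3 SD of the inhibition seen with non-fluorescent compounds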;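 further: fluorescein maleimide labelled GST captured on 4 micron glutathione beads; higher means more loss of bead fluorescence from quenching or blocked binding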
* hit, by the source's call; i = inactive; . = not tested or not shown.

SMILES	ADAM10 inh	CaV13 ICDI inh	FAS TE block	Arrestin-AP2 inh	ADAM17 inh	CendR NRP1 mod	Arr AP2 CP1	GST GSH counter
CCNC(=O)C1(C)CCN(C(=O)c2ccc(C#N)cc2)C1 (stereo not given)	-2	-10	-8	.	-3	5	.	.
O=S1(=O)c2c(F)cccc2OC(COc2ccccc2)CN1CCc1ccc(F)cc1 (stereo not given)	9	-10	28	0	3	0	.	.
O=C(CSc1nnc(SCc2ccc(Cl)cc2)s1)N/N=C/c1c[nH]c2ccccc12	2	-7	4	-1	2	-2	.	.
O=C(CSc1nnc(-c2ccncc2)n1-c1ccccc1)Nc1cccc2ccccc12	2	.	.	.	2	.	.	.
CCC1CCCCN1C(=O)n1ncc(C(O)(c2ccccc2)c2ccccc2)n1 (stereo not given)	1	.	.	.	0	.	.	.
Cc1cccc(NC(=O)Nc2cnccn2)c1C	-25	-3	-4	-5	-16	20*	-8	-5
C#Cc1cccc(OC[C@@H](O)CN2CCC(C(O)(c3ccccc3)c3ccccc3)CC2)c1	6	.	.	.	2	.	.	.
CN(C)c1ccc(C(=O)/C=C/c2ccc(Br)cc2)cc1	3	-47	0	98*	0	-24	38*	190*
COCCCN1C(=O)C(CC(=O)NCc2cccs2)CC(C(=O)N2CCCCCC2)=C1C (stereo not given)	4	-11	-6	.	0	4	.	.
COc1ccc(S(=O)(=O)NC(C)C(=O)Nc2ccc3c(c2)OCCO3)cc1OC (stereo not given)	1	-3	-3	-9	2	-3	.	.
O=C(CCN=C1NS(=O)(=O)c2ccccc21)Nc1ccc(Cl)cc1F	-5	-3	-1	-6	-5	-6	.	.
O=C(c1cc2ccccc2o1)N1CCN(c2ccccn2)CC1	-15	-6	-2	59*	-5	-1	0	-3
c1ccc(Nc2cccc(Nc3ccccc3)n2)cc1	-21	.	28	61*	-7	-8	20	6
O=C(Nc1ccc(Br)cc1F)c1ccncc1	-4	.	-6	97*	-2	-11	2	0
COC(=O)C1=CN(c2ccc(F)cc2)C(N)=C(C#N)C1c1cccc(OC)c1OC (stereo not given)	-5	-7	.	.	-5	18	.	.
COc1ccc(/C=N/NC(=O)C(=O)N2CCCC2)cc1	10	2	-2	-1	0	1	.	.
CC12CCC(=O)N1C(C(=O)OCC(=O)Nc1ccc(Cl)c(Cl)c1)CS2 (stereo not given)	3	-6	6	-10	-1	13	5	-5
Cc1sc2nc(CSC(C)C(=O)NC3(C#N)CCCCC3)[nH]c(=O)c2c1C (stereo not given)	-30	-8	-15	-1	-9	-13	.	.
NC(=O)[C@@H]1CCCN1Cc1c(C(=O)N2CCN(C3CCCCC3)CC2)nc2ccccn12	-131	-1	-5	54*	-44	13	2	1
COc1ccc(C(=O)N2CCCC(C(N)=O)C2)cc1S(=O)(=O)N1CCOCC1 (stereo not given)	-2	-2	-2	-8	0	11	.	.
CCCCNS(=O)(=O)c1ccc(NC(=O)Cc2ccccc2[N+](=O)[O-])cc1	5	-4	4	56*	2	12	1	1
COC(=O)C1(C(=O)OC)c2ccccc2N(S(=O)(=O)c2ccc(C)cc2)C1CC(=O)c1ccccc1 (stereo not given)	11	-14	.	.	7	5	.	.
CCOC(=O)[C@@]12CN(C(=O)OC(C)(C)C)CC=C1N(Cc1ccc(OC)cc1)C(=O)[C@H]2CC(=O)NCc1ccc(C)o1	7	.	.	.	2	.	.	.
O=C(Nc1ccccc1F)n1ncc2cc(Cl)ccc21	-5	-20	-5	62*	-3	4	-2	-4
Cc1cccc(N2CCN(C(C(=O)NCc3ccccc3)c3ccc(F)cc3)CC2)c1C (stereo not given)	-6	-7	.	.	-3	-2	.	.
SMILES	ADAM10 inh	CaV13 ICDI inh	FAS TE block	Arrestin-AP2 inh	ADAM17 inh	CendR NRP1 mod	Arr AP2 CP1	GST GSH counter
O=C(C1CCCCC1)N1C[C@H](n2cc(-c3ccc(F)cc3)nn2)[C@@H](O)C[C@@H]1c1ccc(Cl)cc1	9	-5	20	.	4	7	.	.
O=C(c1ccccc1CCc1ccccc1)N1CCN(c2ccccn2)CC1	-2	-5	6	84*	0	-1	-8	-1
Nc1nnc(SCC(=O)OCC(=O)Nc2ccccc2F)s1	-6	-6	-3	57*	-2	-1	-6	-10
Nc1ccc2c(C(F)(F)F)cc(C(F)(F)F)nc2n1	i	-1	-2	56*	i	3	-3	-6
Cc1ccc(OCc2cn3cccnc3n2)cc1	-8	-14	-2	67*	-3	5	-5	11
Cn1c(=O)c2c(-c3ccccc3)n(-c3cccc(O)c3)cc2n(C)c1=O	-27	-5	-1	.	-5	6	.	.
CN1C/C(=C/c2ccccc2)N2C(=O)C[C@@H](c3ccccc3)N=C12	-4	.	.	.	-3	.	.	.
COc1cccc(CN(C)c2nc(-c3cccs3)nc3ccccc23)c1	-26	-2	42	55*	-4	-3	-11	-3
COc1cccc(NC(=O)c2ccco2)c1	9	0	-14	18	-1	-3	.	.
Cc1cc(C)nc(NC(=O)C(c2ccccc2)c2ccccc2)c1	10	-4	18	-12	6	14	.	.
COc1ccccc1Nc1nc2c(C)cccc2cc1C#N	-8	-6	-2	57*	-5	12	-3	9
Clc1ccc(C2=CC(c3ccco3)n3ncnc3N2)cc1 (stereo not given)	-430	-24	-50	3	-124	111	.	.
CCN(CC(=O)Nc1ccc(NC(C)=O)cc1)C(=O)CCCc1c[nH]c2ccccc12	5	-2	-2	62*	1	3	-4	-5
O=C(NCC1CCCO1)c1cc(-c2ccccc2)nc2ccc(Br)cc12 (stereo not given)	-7	.	19	54*	-3	13	1	-5
